KCNQ1 inh: inhibitors of human KCNQ1 channel, primary screen, cell-based, thallium flux, high-throughput | Potassium voltage-gated channel subfamily KQT member 1 (Homo sapiens), P51787 | CHO-K1 KCNQ1, FluxOR thallium flux fluorescence; hits give high values | B-score at 10 µM | 1.3% of 310,000 active | AID 2642, 2010;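 active = compounds whose thallium flux B-score, printed positive for inhibition, exceeds three library SD while starting fluorescence stays within three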;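 note: channel opened by potassium depolarization with thallium stimulus after 20 min compound exposure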
KCC2 mod: KCC2 cotransporter modulators, thallium flux, primary screen, cell-based, HEK293 KCC2, FluoZin-2 fluorescence, MLSMR | KCC2 cells, thallium flux FluoZin-2 fluorescence | Solute carrier family 12 member 5 (Homo sapiens), Q9H2X9 | B-score of Tl+ flux slope (higher = more flux/activation; lower = inhibition) at 10 µM | 2.2% of 190,000 active;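 active = thallium flux slope and its plate-corrected score both differing from the plate sample mean at a set confidence after two filtering rounds, in either direction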;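 note: slope of fluorescence scaled to starting intensity during 10 to 20 s after thallium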
Target sequence (Q9H2X9 whole entry, looked up): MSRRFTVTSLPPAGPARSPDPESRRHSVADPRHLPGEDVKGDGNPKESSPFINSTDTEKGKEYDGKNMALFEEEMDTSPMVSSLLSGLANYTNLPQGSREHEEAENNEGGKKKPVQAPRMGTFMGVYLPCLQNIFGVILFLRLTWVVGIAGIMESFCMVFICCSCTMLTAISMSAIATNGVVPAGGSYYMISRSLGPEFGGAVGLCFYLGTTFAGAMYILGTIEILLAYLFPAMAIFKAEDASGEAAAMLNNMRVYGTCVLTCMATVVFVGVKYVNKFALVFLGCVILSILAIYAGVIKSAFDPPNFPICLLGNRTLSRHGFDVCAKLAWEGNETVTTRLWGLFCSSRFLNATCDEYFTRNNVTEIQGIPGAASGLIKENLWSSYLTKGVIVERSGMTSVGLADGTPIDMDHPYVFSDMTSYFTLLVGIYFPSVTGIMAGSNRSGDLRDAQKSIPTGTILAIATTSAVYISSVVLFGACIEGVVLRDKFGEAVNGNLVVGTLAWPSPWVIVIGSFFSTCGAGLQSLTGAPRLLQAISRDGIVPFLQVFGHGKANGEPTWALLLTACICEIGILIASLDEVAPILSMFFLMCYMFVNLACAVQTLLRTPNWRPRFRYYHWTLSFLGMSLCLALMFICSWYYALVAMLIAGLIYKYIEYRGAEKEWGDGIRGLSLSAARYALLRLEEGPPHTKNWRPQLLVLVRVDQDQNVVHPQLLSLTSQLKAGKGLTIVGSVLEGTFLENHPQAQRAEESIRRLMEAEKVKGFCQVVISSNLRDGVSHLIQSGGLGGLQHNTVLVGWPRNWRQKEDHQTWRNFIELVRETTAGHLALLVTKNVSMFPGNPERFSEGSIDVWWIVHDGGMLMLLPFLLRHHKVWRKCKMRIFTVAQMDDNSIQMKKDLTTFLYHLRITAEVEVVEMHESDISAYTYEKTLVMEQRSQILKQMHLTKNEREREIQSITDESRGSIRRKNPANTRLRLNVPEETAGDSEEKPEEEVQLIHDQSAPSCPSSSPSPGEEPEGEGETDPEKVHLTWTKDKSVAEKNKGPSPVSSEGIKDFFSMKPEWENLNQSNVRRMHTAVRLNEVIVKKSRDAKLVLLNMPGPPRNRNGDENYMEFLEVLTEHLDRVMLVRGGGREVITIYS
KCNK3 block: human KCNK3 channel inhibitors, primary screen, CHO cells, FluxOR thallium flux, B-score. Potassium channel subfamily K member 3 (Homo sapiens), O14649. FluxOR fluorescence; hits give low values. B-score at 10 µM. 0.84% of 340,000 active. AID 602410, 2012;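 active = B-score under library mean minus 4 SD, starting fluorescence ratio at most library mean plus 5 SD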;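 note: more negative B-score means stronger inhibition of thallium flux through KCNK3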
KCNQ1 act: potentiators or activators of KCNQ1 channel, primary screen, cell-based, thallium flux, high-throughput | 0.35% of 310,000 active | B-score at 10 µM | CHO-K1 KCNQ1, thallium flux FluxOR fluorescence; hits give high values;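 active = fluorescence ratio B-score, a plate-corrected score, at least three library SD, with initial intensity B-score within 5 SD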
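System: CHO-K1 cells stably expressing KCNQ1 / Medium: assay buffer for compound exposure, DMSO matched across wells / Reagent: thallium- and potassium-containing depolarizing buffer / Compound: one concentration, matched DMSO / Incubation: 20 min compound pretreatment at room temperature / Measured by: kinetic FluxOR fluorescence, 10 s baseline plus 110 s post-stimulus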
hERG protect: hERG rescue from dofetilide block, primary screen, cell-based, CHO-hERG, FluxOR thallium flux, dofetilide IC70 | Voltage-gated inwardly rectifying potassium channel KCNH2 (Homo sapiens), Q12809 | dofetilide IC70 present | activation (rescue from dofetilide block), less the hit threshold, % at 10 µM | 0.51% of 310,000 active;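 active = activation above the mean of controls blocked by dofetilide plus 5 SD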;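 note: thallium influx through hERG after potassium depolarization seen as dye fluorescence rise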
KCNK9 block: KCNK9 potassium channel inhibitors, primary screen, HEK293 cells, thallium flux. B-score at 10 µM. FluxOR thallium flux fluorescence; hits give low values. 1.2% of 310,000 active. Potassium channel subfamily K member 9 (Homo sapiens), Q9NPC2. AID 488922, 2010;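 active = ratio B-score over 3 SD below the library mean, with starting fluorescence within 5 SD of its mean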;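 note: negative B-score means less thallium flux so channel inhibition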
KCC2 sec1: KCC2 modulators in sodium-free buffer, confirmation, cell-based, HEK293 KCC2, thallium flux, secondary assay; FluoZin2 fluorescence; hits give high values; AID 1713, 2009; normalised thallium flux (F/F0 slope) at 10 µM; 15% of 3,700 active; shares compounds with KCC2 mod;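 active = thallium flux slope above the same plate's solvent-only control mean plus 3 SD; inconclusive = the two replicate wells disagree; inactive = no significant difference from solvent-only control wells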
KCC2 bumet counter: thallium flux persisting under bumetanide in KCC2 cells, confirmation, counter-screen for KCC2 modulator project, cell-based, HEK293 KCC2, FluoZin2, secondary assay 3. shares compounds with KCC2 mod. HEK293-KCC2 + bumetanide/ouabain; hits give high values. normalized thallium flux at 10 µM. 49% of 3,700 active. AID 1714, 2009;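 active = thallium entry rate above the same plate's blocked-transporter control wells by more than 3 SD; inconclusive = the two repeat wells disagree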;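 note: raw slope of fluorescence over initial fluorescence between 10 and 20 s after thallium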
KCC2 secondary2: KCC2 modulators without ouabain present, confirmation, cell-based, HEK293 KCC2, thallium flux, FluoZin2, secondary assay 2; shares compounds with KCC2 mod; thallium flux FluoZin2 fluorescence; actives lie on both sides; F/F0 rise rate, 10–20 s post-thallium; normalized thallium flux at 10 µM; 23% of 3,700 active;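 active = thallium flux slope more than 3 SD above or below the plate's solvent-only control mean, mostly below; inconclusive = the two repeat wells disagreed; inactive = no significant shift from solvent-only controls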;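 note: raw slope with 0.1% DMSO as baseline and bumetanide as block control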
HEK293 Tl flux: thallium flux modulation in parental HEK cells, confirmation, counter-screen for KCC2 modulator project, cell-based, counterscreen 1; 46% of 3,700 active; thallium flux rate (normalised fluorescence) at 10 µM; shares compounds with KCC2 mod; AID 1716, 2009; HEK293 parental cells, thallium flux FluoZin2, ouabain; baseline-ratio fluorescence slope, 10–20 s after thallium;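 active = thallium flux rate significantly above the same plate's solvent-only control wells, beyond their mean plus 3 SD; inconclusive = the two replicate wells gave conflicting results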
KCC2 retest ouab: KCC2 inhibitors and activators, ouabain retest, confirmation, HEK-KCC2 cells | shares compounds with KCC2 mod | HEK293-KCC2, thallium flux FluoZin2 fluorescence; bidirectional: low = inhibitor, high = activator | raw Tl+ flux slope (below DMSO = inhibition, above = activation) at 10 µM | 48% of 3,700 active;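 active = thallium flux slope beyond 3 SD from same-plate DMSO control mean in most replicates, usually higher, sometimes lower; inconclusive = repeat tests gave conflicting results; inactive = no significant difference from controls in most replicates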;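 note: slope of initial-normalized fluorescence between seconds 10 and 20 after thallium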
HEK293 Tl flux2: native HEK Tl+ uptake effects, second counter-screen – HEK cells, counterscreen 2, counter-screen for KCC2 modulator project, confirmation. thallium flux slope at 10 µM. shares compounds with KCC2 mod. HEK293 parental, thallium flux FluoZin-2 fluorescence slope. 33% of 3,700 active;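 active = thallium flux slope above the same plate's solvent-control mean plus 3 SD in both duplicate wells; inconclusive = duplicate wells that disagreed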;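 note: run without ouabain in cells lacking the KCC2 cotransporter; slope of fluorescence scaled to its starting value between 10 and 20 s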
* marks the source's active call; other numbers are inactive results; i = inactive; ? = inconclusive; nt = no result given. Most compounds without a hit are left out; they make up all but 4.1% or so of the library.

SMILES | KCNQ1 inh | KCC2 mod | KCNK3 block | KCNQ1 act | hERG protect | KCNK9 block | KCC2 sec1 | KCC2 bumet counter | KCC2 secondary2 | HEK293 Tl flux | KCC2 retest ouab | HEK293 Tl flux2
CC1=CN2C(=N)/C(=C/c3ccc(Sc4ccc(Cl)cc4)o3)C(=O)N=C2S1 | i | 9.2* | i | i | 1 | i | 0.0099 | 0.014* | 0.033 | 0.013* | 0.024 | 0.011
O=C(CSc1nnc(-c2ccc(F)cc2)o1)N1CCN(C(=O)c2ccco2)CC1 | i | -4.4* | i | i | -4 | i | 0.0079 | 0.0066 | 0.03* | 0.0045 | 0.018* | 0.012
COc1ccc2c(C)cc3n[nH]c(=S)n3c2c1 | i | 27* | i | i | -13 | i | 0.023* | 0.037* | ? | 0.028* | 0.031* | 0.029*
CC1CCCCN1C(=O)CSc1ccc(-c2ccc(F)cc2)nn1 (stereo not drawn) | i | nt | i | i | -10 | i | 0.01 | 0.0064 | 0.028* | 0.0044 | 0.017* | 0.011
Cc1cc(C(=O)COC(=O)CNC(=O)c2ccco2)c(C)n1Cc1ccco1 | i | -0.12 | i | i | -7 | i | nt | nt | nt | nt | nt | nt
COc1ccc(/C=N/Nc2nc(-c3cccnc3)nc3ccccc23)c(OC)c1 | i | 0.015 | i | i | -18 | i | nt | nt | nt | nt | nt | nt
O=S(=O)(Nc1cccc2ncccc12)c1cccs1 | i | 29* | i | i | -19 | i | 0.025* | 0.069* | 0.037* | 0.027* | 0.048* | 0.019*
COc1cc([C@H]2OC[C@H]3[C@@H]2CO[C@@H]3c2ccc(O[C@H]3O[C@H](CO)[C@@H](O)[C@H](O)[C@H]3O)c(OC)c2)ccc1O[C@@H]1O[C@H](CO)[C@@H](O)[C@H](O)[C@H]1O | nt | nt | i | nt | nt | nt | nt | nt | nt | nt | nt | nt
Fc1ccc(CSc2nncn2NC/C=C/c2ccccc2)cc1 | i | nt | i | i | -16 | i | 0.0082 | 0.004 | ? | 0.0067 | ? | 0.0092
O=C(NC(=S)Nc1ccc(CN2CCCCC2)cc1)c1ccco1 | i | 4* | i | i | -6 | i | 0.0094 | 0.035* | 0.034 | 0.015* | 0.042* | ?
O=C1NC(NS(=O)(=O)c2ccccc2)(C(F)(F)F)C(=O)N1Cc1ccccc1 (stereo not drawn) | i | nt | i | i | -9 | i | nt | nt | nt | nt | nt | nt
S=c1[nH]nc(Nc2cccc3ccccc23)s1 | i | 30* | i | i | -18 | i | 0.0078* | 0.023* | 0.017* | 0.0088* | 0.016* | 0.0099
CC(C)(CO)NC(=O)c1ccc2c(c1)C(=O)c1ccccc1-2 | i | nt | i | i | -4 | i | nt | nt | nt | nt | nt | nt
COc1ccccc1NC(=O)CNC(c1ccccc1)c1ccccc1 | i | nt | i | i | -8 | i | nt | nt | nt | nt | nt | nt
Cc1ccc(SCCNC(=S)Nc2cc(C)ccc2C)cc1 | i | nt | i | i | -11 | i | 0.0069 | 0.005 | 0.029 | ? | ? | 0.009
Cc1cc(NC(=O)CSc2ccc(-c3ccccc3)nn2)no1 | i | -7.4* | i | i | -7 | i | 0.0058 | 0.0051 | 0.024* | ? | 0.013* | 0.009
CC1CCC2(CC1)C(Nc1cccc(Cl)c1)=NC(=S)N2CC#N (stereo not drawn) | i | 19* | i | i | -4 | i | 0.0097* | 0.05* | 0.055* | 0.052* | 0.045* | 0.041*
N#Cc1cc([N+](=O)[O-])ccc1NC(=O)COC(=O)CN1C(=O)C2CCCCC2C1=O (stereo not drawn) | nt | nt | i | nt | nt | nt | nt | nt | nt | nt | nt | nt
COc1ccc2c(c1)sc1nc(=O)ccn12 | i | nt | i | i | -11 | i | nt | nt | nt | nt | nt | nt
O=c1/c(=C/c2ccc(O)c([N+](=O)[O-])c2)sc2nc3ccccc3n12 | nt | -3.7* | i | nt | nt | nt | 0.0058 | 0.0049 | 0.031 | 0.0078 | 0.017 | 0.01
CN1CCc2c(sc(NC(=O)c3cc(Cl)sc3Cl)c2C(N)=O)C1 | i | nt | nt | i | -16 | i | nt | nt | nt | nt | nt | nt
CCOC(=O)C1=NN(C(=O)c2cccc(Br)c2)C(O)(C(C)(C)C)C1 (stereo not drawn) | i | 107* | nt | 66* | 51* | i | 0.048* | 0.13* | 0.052* | ? | 0.099* | 0.039*
c1ccc(-c2nc(Sc3ncnc4c3cnn4-c3ccccc3)n[nH]2)cc1 | i | -6.7* | nt | i | -8 | i | 0.007 | 0.0049 | 0.023* | 0.0069 | ? | 0.011
Cc1scc(C(=O)N/N=C/c2ccc(Cl)s2)c1C | i | 39* | i | i | -10 | i | ? | 0.053* | 0.043* | 0.078* | 0.086* | 0.024*

Screens from PubChem BioAssay.
